This note sets out measurements from ChEMBL document CHEMBL1124064, “Synthesis and anticandidal properties of polyoxin L analogues containing alpha-amino fatty acids” (1988).

Assay [1] concerns Candida albicans. Nature of the assay: Percent inhibition of transport of (Met)3 into Candida albicans H-317. The format is functional. More on the design: concentration or dose not given beside the values. Summed up:
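H-317 cells grown in yeast nitrogen base with isoleucine (0.5%) as nitrogen source, washed, and prewarmed 10 min at 37 °C in 2% glucose. Cells were mixed with pH 3.5 citrate (10 mM)-KH2PO4 (10 mM) buffer containing labeled trimethionine (2.9×10^-5 M, 1 μCi/μmol). Analogue was added at 10-fold molar excess. Filtered samples were taken at 0, 1, 2, 3 and 4 min and counted by scintillation; rate was expressed as nmol/mg dry cells/min.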

Assay [2] has as its system Candida albicans. Description: Minimum inhibitory concentration against the growth of Candida albicans 124 strain. In kind it is functional. Summed up:
(§1)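 Cells grown in yeast nitrogen base with ammonium sulfate (0.5%) as nitrogen source, 24-48 h at 37 °C. MIC is the lowest drug concentration producing 5% morphologically aberrant cells, scored by microscopy.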

Assay [3] has as its system Candida albicans. Description: Minimum inhibitory concentration against the growth of Candida albicans H-317 strain. In kind it is functional. The essentials: as §1
In assay [4] the target is Chitin synthase 1 (Candida albicans) (UniProt P23316). Description: (§2) Concentration at which chitin synthetase is inhibited by 50%. The format is functional. The essentials:
(§3)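 Mixed membrane (particulate) fraction from C. albicans H-317 was the enzyme source. Chitin synthetase activity was measured with and without polyoxin compounds as incorporation of N-acetylglucosamine into chitin. ID50 is the concentration giving 50% inhibition.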

Assay [5] concerns Candida albicans. Nature of the assay: Minimum inhibitory concentration against the growth of Candida albicans 124 NIK strain. The format is functional. Summed up:
as §1

For assay [6], the system named is Candida albicans. Nature of the assay: Percent inhibition of transport of (Leu)2 into Candida albicans H-317. The format is functional. Details: concentration or dose not given beside the values. Summed up: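 H-317 cells grown in yeast nitrogen base with isoleucine (0.5%) as nitrogen source, harvested at 8×10^6 cells/mL, and washed. Cells in 2% glucose were warmed 10 min at 37 °C, then mixed with pH 5.5 citrate (10 mM)-KH2PO4 (10 mM) buffer containing labeled dileucine (5.6×10^-5 M, 44 μCi/μmol). Analogue was present at 10-fold molar excess. Samples were filtered at 0-4 min and counted; uptake rate was expressed as nmol/mg dry weight/min.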

For assay [7], the target named is Chitin synthase 1 (Candida albicans) (UniProt P23316). The assay is described as §2. Summed up: as §3
In assay [8] the test system is Candida albicans. Nature of the assay: Compound was tested for hydrolysis by Candida albicans H-317 extract; (+) Indicates compound was hydrolyzed by C. albicans H-317 extract. In kind it is functional. Summed up:
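Cell extract of C. albicans H-317 (100 μL at 200 μg protein/mL) incubated at 37 °C with polyoxin compound (100 μL of 1 μg/mL) plus 300 μL water. Hydrolysis monitored by reversed-phase HPLC, absorbance at 254 nm.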

The mark [9] stands for this setting: Candida albicans, read-out: MIC.

In brackets after ≈: the same amount, converted by molar mass. A value given as a limit tells only on which side of the number the result lay.

Chitin synthase 1 (Candida albicans), sequence (P23316 whole entry, looked up): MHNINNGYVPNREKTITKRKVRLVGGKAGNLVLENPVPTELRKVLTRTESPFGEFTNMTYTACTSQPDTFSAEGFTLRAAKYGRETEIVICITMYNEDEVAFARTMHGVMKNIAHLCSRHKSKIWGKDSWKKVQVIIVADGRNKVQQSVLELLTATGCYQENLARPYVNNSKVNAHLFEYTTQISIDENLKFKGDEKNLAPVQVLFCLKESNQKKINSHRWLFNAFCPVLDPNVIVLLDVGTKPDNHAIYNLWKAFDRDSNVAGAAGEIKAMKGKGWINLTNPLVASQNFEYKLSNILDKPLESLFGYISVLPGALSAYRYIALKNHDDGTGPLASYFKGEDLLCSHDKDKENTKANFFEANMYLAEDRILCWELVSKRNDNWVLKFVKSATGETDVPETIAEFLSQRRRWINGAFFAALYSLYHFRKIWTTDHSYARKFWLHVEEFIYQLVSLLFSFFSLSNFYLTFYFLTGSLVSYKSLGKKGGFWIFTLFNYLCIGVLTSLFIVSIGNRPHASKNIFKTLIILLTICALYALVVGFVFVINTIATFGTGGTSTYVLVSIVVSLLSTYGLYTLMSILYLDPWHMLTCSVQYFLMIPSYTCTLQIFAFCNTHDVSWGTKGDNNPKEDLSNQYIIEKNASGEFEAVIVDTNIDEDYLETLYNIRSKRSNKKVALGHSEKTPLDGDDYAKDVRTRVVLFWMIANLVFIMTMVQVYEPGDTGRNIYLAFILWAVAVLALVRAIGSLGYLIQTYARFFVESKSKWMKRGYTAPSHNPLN

In the case of `NC(C(=O)O)[C@H]1O[C@@H](n2ccc(=O)[nH]c2=O)[C@H](O)[C@@H]1O` (stereo partly drawn), the Inhibition in assay [1] came to 3%. Also, the MIC in assay [2] (setting [9]), in assay [3] (setting [9]) and in assay [5] (setting [9]) was more than 640 µg/mL throughout. In assay [4], this molecule came in with an ID50 of more than 100 µg/mL.

For the molecule `CCCCCCCCCCC(N)C(=O)NC(C(=O)O)[C@H]1O[C@@H](n2ccc(=O)[nH]c2=O)[C@H](O)[C@@H]1O` (stereo partly drawn), the Inhibition turned out to be 0% in assay [1] and 87% in assay [6]. In addition, the MIC in assay [2] (setting [9]) stood at 40 µg/mL (≈ 82.6 µM); in assay [3] (setting [9]), 80 µg/mL (≈ 165 µM); in assay [5] (setting [9]) it was 80 µg/mL (≈ 165 µM). Besides, the ID50 in assay [7] amounted to 0.3 µg/mL (≈ 0.619 µM).

As for `NC(=O)OCC(O)C(O)C(N)C(=O)NC(C(=O)O)[C@H]1O[C@@H](n2cc(C(=O)O)c(=O)[nH]c2=O)[C@H](O)[C@@H]1O` (stereo partly drawn), the Inhibition in assay [1] is recorded as 10%; in assay [6], 5%. Further, the results for the MIC in assay [2] (setting [9]), in assay [3] (setting [9]) and in assay [5] (setting [9]) were 320 µg/mL (≈ 614 µM), 640 µg/mL (≈ 1230 µM) and 320 µg/mL (≈ 614 µM), respectively. Also, the ID50 in assay [7] is 2 µg/mL (≈ 3.84 µM).

On to `CCCCCCC(N)C(=O)NC(C(=O)O)[C@H]1O[C@@H](n2ccc(=O)[nH]c2=O)[C@H](O)[C@@H]1O` (stereo in doubt; 3a) [listing 1 of 2 here], for which the Inhibition turned out to be 6% in assay [1] and 71% in assay [6]. Also, the results for the MIC in assay [2], in assay [3] (setting [9]) and in assay [5] (setting [9]) were 80 µg/mL (≈ 187 µM), 160 µg/mL (≈ 373 µM) and 640 µg/mL (≈ 1490 µM), respectively.

For `CCCCCCC(N)C(=O)NC(C(=O)O)[C@H]1O[C@@H](n2ccc(=O)[nH]c2=O)[C@H](O)[C@@H]1O` (stereo in doubt; 3a) [listing 2 of 2 here], the Hydrolysis result in assay [8] is recorded as “(+)”. Further, in assay [7], the ID50 worked out at 2 µg/mL (≈ 4.67 µM).

`CCCCCCC(N)C(=O)NC(C(=O)O)[C@H]1O[C@@H](n2ccc(=O)[nH]c2=O)[C@H](O)[C@@H]1O` (stereo in doubt; 3b) [listing 1 of 2 here]: the Inhibition in assay [1] is listed as 10%; in assay [6] it was 14%. For the same molecule, the minimum inhibitory concentration (MIC) in assay [2], in assay [3] and in assay [5] was more than 320 µg/mL in each case.

Regarding `CCCCCCC(N)C(=O)NC(C(=O)O)[C@H]1O[C@@H](n2ccc(=O)[nH]c2=O)[C@H](O)[C@@H]1O` (stereo in doubt; 3b) [listing 2 of 2 here], in assay [7], the ID50 was more than 50 µg/mL.

As to `CCCCCCCCCCCCCCC(N)C(=O)NC(C(=O)O)[C@H]1O[C@@H](n2ccc(=O)[nH]c2=O)[C@H](O)[C@@H]1O` (stereo in doubt; 5a) [listing 1 of 2 here], the Inhibition in assay [6] came out at 56%.

With `CCCCCCCCCCCCCCC(N)C(=O)NC(C(=O)O)[C@H]1O[C@@H](n2ccc(=O)[nH]c2=O)[C@H](O)[C@@H]1O` (stereo in doubt; 5a) [listing 2 of 2 here], in assay [7], the ID50 is more than 100 µg/mL.

Consider `CCCCCCCCCCCCCCC(N)C(=O)NC(C(=O)O)[C@H]1O[C@@H](n2ccc(=O)[nH]c2=O)[C@H](O)[C@@H]1O` (stereo in doubt; 5b) [listing 1 of 2 here], for which the Inhibition in assay [1] is listed as 10%; in assay [6], 83%. Moreover, the MIC in assay [2] (setting [9]), in assay [3] (setting [9]) and in assay [5] (setting [9]) was more than 320 µg/mL each time.

Regarding `CCCCCCCCCCCCCCC(N)C(=O)NC(C(=O)O)[C@H]1O[C@@H](n2ccc(=O)[nH]c2=O)[C@H](O)[C@@H]1O` (stereo in doubt; 5b) [listing 2 of 2 here], the ID50 in assay [7] turned out to be 10 µg/mL (≈ 18.5 µM).
